{
  "source": "paper PMC11696060",
  "about": "(Nature Communications, 2025)",
  "key": {"[1]": {"test_system": "wild-type Arabidopsis seeds", "assay_type": "in vivo, Arabidopsis thaliana", "details": "after high temperature, 1 µM KAR2", "procedure,_shortened": "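Sterilized, stratified Columbia seeds (~30 per well) sown on 0.2% phytoagar containing 1 µM KAR₂ and a concentration series of test compound. Incubated at 30 °C under continuous white light (20 μmol m⁻² s⁻¹) 48 h, then 22 °C for 48 h. Germination % = germinated/total seeds per well; 6 biological replicates, means ± SE; one-way ANOVA with Tukey's HSD.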"}, "[2]": {"test_system": "wild-type Arabidopsis seedlings", "assay": "Hypocotyl elongation assay, wild-type Arabidopsis co-treated with KAR2", "assay_type": "in vivo, Arabidopsis thaliana", "details": "0.3 µM KAR2"}},
  "data": [
    {"compound": "O=C(N1CCc2ccccc21)n1ccnn1", "note": "[KK094]", "values": [
      {"measurement": "Concentration inhibiting the recovery of seed germination by KAR2", "setting": "[1]", "value": 100, "unit": "µM"},
      {"measurement": "Concentration at which KAR2-suppressed hypocotyl length is restored", "setting": "[2]", "value": 0.3, "unit": "µM"}
    ]}
  ]
}
